Experimental data collected from several papers.
Protocols differ between the studies behind these lines.
Target: Phosphatidylinositol 5-phosphate 4-kinase type-2 gamma (PIP4K2C, Homo sapiens, UniProt Q8TBX8)
One construct used (Q8TBX8 1-421): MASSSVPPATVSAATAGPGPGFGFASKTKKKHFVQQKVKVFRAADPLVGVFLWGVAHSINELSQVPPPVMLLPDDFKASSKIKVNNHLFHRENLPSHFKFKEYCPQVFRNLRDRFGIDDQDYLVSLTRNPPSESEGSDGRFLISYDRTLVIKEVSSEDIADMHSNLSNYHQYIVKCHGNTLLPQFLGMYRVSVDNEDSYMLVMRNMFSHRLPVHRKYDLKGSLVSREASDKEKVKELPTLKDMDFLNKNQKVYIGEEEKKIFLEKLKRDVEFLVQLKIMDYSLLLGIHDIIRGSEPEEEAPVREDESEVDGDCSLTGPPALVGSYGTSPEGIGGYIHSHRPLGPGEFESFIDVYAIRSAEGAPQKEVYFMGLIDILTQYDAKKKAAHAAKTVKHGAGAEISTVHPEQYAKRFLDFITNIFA

O=C(Nc1c[nH]nc1C(=O)NC1CCNCC1)c1cc(F)cc(F)c1  remaining binding (binding, competition with immobilised ligand; 1 µM): 76%
O=C(c1ccc(Nc2ncc(Cl)c(-c3ccc(Cl)s3)n2)cc1)N1CCC(N2CCCC2)CC1  remaining binding (binding, competition with immobilised ligand; 1 µM): 5.9%
N[C@@H]1CCN(c2nccc(-c3cnn4ncccc34)n2)C1  remaining binding (binding; 1 µM): 64%
Cn1cc(Cl)c2c(Oc3c(F)cc(Nc4cc(Cl)nc(N)n4)cc3F)ccnc21  remaining binding (cell-free assay, competition with immobilised ligand; 0.1 µM): 96%
C[C@H]1CCN(c2nccc(-c3cnn4ncccc34)n2)C1  remaining binding (binding; 1 µM): 42%
CNCc1ccccc1-c1csc([C@H](C)Nc2nc(C)nc3cc(OC)c(OC)cc23)c1  remaining binding (cell-free assay, competition with immobilised ligand; 1 µM): 100%
C[C@@H](c1ccc(-n2cnc3c(N)ncnc32)cc1)N1CCc2nn(C)c(Cc3ccccc3)c2C1=O  remaining binding (binding, competition with immobilised ligand; 0.1 µM): 96%
COc1cnc(Nc2cccc(S(N)(=O)=O)c2)nc1N1CCN(c2ccccc2)C(=O)C1  remaining binding (binding, competition with immobilised ligand; 1 µM): 0.95%
O=C(N1CCS(=O)(=O)CC1)N1C[C@H](c2ccc(OC(F)(F)F)cc2)C[C@H](c2nc(C3CC3)no2)C1  remaining binding (cell-free assay, competition with immobilised ligand; 1 µM): 96%
CNC(=O)[C@@H]1CC[C@@H](n2c(-c3ccc4cnccc4c3)nc3ccc(C(=O)NCc4cccc(C(N)=O)c4)cc32)C1  remaining binding (binding, competition with immobilised ligand; 1 µM): 91%
CN(CCCC(F)(F)F)c1nccc(-c2cnn3ncccc23)n1  remaining binding (binding; 1 µM): 100%
O=C(c1ccc(Nc2nccc(-c3cc4ccccc4s3)n2)cc1)N1CCC(N2CCCC2)CC1  remaining binding (binding, competition with immobilised ligand; 1 µM): 1.4%
C=CC(=O)N1CCC(C(=O)NCC(=O)N2CCN(c3nc(-c4cnc(N)nc4C(F)F)nc(N4CCOCC4)n3)CC2)CC1  remaining binding (binding, competition with immobilised ligand; 1 µM): 95%
CCN1CCN(Cc2ccc(C(=O)Nc3ccc(C)c(Oc4ccc5c(c4)CC(=O)N5)c3)cc2C(F)(F)F)CC1  remaining binding (binding, competition with immobilised ligand; 1 µM): 100%
NS(=O)(=O)c1cc(NC(=O)Cc2ccccc2)ccc1Oc1cccc(Cl)c1  remaining binding (cell-free assay, competition with immobilised ligand; 1 µM): 100%
c1cncc(-c2cccc(Nc3nccc(NC4CCCCC4)n3)c2)c1  remaining binding (binding, competition with immobilised ligand; 10 µM): 21%
CC1CCCN1c1nccc(-c2cnn3ncccc23)n1 (stereo not shown)  remaining binding (binding; 1 µM): 100%
CCS(=O)(=O)c1cc2cc(C[C@](O)(CC(C)(C)c3ccc(F)cc3C(N)=O)C(F)(F)F)[nH]c2cn1  remaining binding (cell-free assay, competition with immobilised ligand; 1 µM): 100%
CN(C)c1nccc(-c2cnn3ncccc23)n1  remaining binding (binding; 1 µM): 100%
O=C(NCCCN1CCOCC1)c1ccc(Nc2nccc(-c3cc4ccccc4s3)n2)cc1  remaining binding (binding, competition with immobilised ligand; 1 µM): 1.9%
CN(c1nccc(-c2cnn3ncccc23)n1)C1CC1  remaining binding (binding; 1 µM): 100%
c1ccc(N2CCN(Cc3nc4ccccc4[nH]3)CC2)nc1  remaining binding (binding, competition with immobilised ligand; 1 µM): 86%
